22 compounds from ChEMBL document CHEMBL4706643 (J Med Chem, 2021) can be followed below.

A short description of series [1]: Intrinsic clearance in mouse liver microsomes at 1 uM preincubated for 5 mins followed by NADPH addition and measured upto 60 mins by LC-MS analysis. It is filed as ADME, Microsome. The settings on record: read-out: CLH. In outline: (§1)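 Human or mouse liver microsomes, final 1 mg/mL in 0.05 M phosphate buffer pH 7.4; compound final 1 μM, preincubated 37 °C 5 min, started with 1 mM NADPH; sampled at 0, 5, 15, 30, 60 min, methanol quench, −20 °C 1 h, centrifuged, supernatant by LC–MS.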

Series [2] is described as follows: Intrinsic clearance in rat liver microsomes at 1 uM preincubated for 5 mins followed by NADPH addition and measured upto 60 mins by LC-MS analysis. It counts as ADME, Microsome. Conditions: time 65 min, read-out: CLH.
Another series has as its system Hepatitis B virus. The series is described as follows: Antiviral activity against HBV infected in human HepG2-NTCP cells assessed as reduction in HBeAg secretion cells inoculated with virus for 4 hrs at room temperature and 37 degree C for 24 hrs followed inoculum changed with PMM medium for every 2 days until day 5 post infection by ELISA. It counts as functional, organism-based.

Series [3] in a line: Intrinsic clearance in human liver microsomes at 1 uM preincubated for 5 mins followed by NADPH addition and measured upto 60 mins by LC-MS analysis. The settings on record: read-out: CLH. It is filed as ADME, Microsome. The essentials: as §1

By IC50 is commonly meant the concentration that inhibits the measured activity by half. Regarding `CC[C@@H]1NC(=O)[C@H]([C@@H]2O[C@@H](Sc3cccc(OCc4ccc(F)cc4C)c3)C[C@H]2C)N(C)C(=O)[C@H](C(C)C)N(C)C(=O)[C@H](CC(C)C)N(C)C(=O)[C@H](CC(C)C)N(C)C(=O)[C@@H](C)NC(=O)[C@H](C)NC(=O)[C@H](CC(C)C)N(C)C(=O)[C@H](C(C)C)NC(=O)[C@H](CC(C)C)N(C)C(=O)CN(C)C1=O`, the microsomal CLint at 1 µM in series [1] turned out to be 7.1 µL/min/mg; in series [2], 0.8 µL/min/mg. Further, the IC50 in the series with Hepatitis B virus turned out to be 122 nM.

`CC[C@@H]1NC(=O)[C@H]([C@@H]2O[C@@H](Sc3cc(Cl)cc(OC)c3)C[C@H]2C)N(C)C(=O)[C@H](C(C)C)N(C)C(=O)[C@H](CC(C)C)N(C)C(=O)[C@H](CC(C)C)N(C)C(=O)[C@@H](C)NC(=O)[C@H](C)NC(=O)[C@H](CC(C)C)N(C)C(=O)[C@H](C(C)C)NC(=O)[C@H](CC(C)C)N(C)C(=O)CN(C)C1=O`: the figures for the microsomal CLint at 1 µM in series [1] and in series [3] were 2.2 µL/min/mg and 4.2 µL/min/mg, respectively. Further, the IC50 with Hepatitis B virus turned out to be 116 nM.

As for `CC[C@@H]1NC(=O)[C@H]([C@@H]2O[C@H](Sc3cccc(OCc4ccccc4)c3)C[C@H]2C)N(C)C(=O)[C@H](C(C)C)N(C)C(=O)[C@H](CC(C)C)N(C)C(=O)[C@H](CC(C)C)N(C)C(=O)[C@@H](C)NC(=O)[C@H](C)NC(=O)[C@H](CC(C)C)N(C)C(=O)[C@H](C(C)C)NC(=O)[C@H](CC(C)C)N(C)C(=O)CN(C)C1=O`, the microsomal CLint at 1 µM in series [1] is 2.1 µL/min/mg; in series [3] it was 7.7 µL/min/mg; in series [2] it was 3 µL/min/mg.

On to `CC[C@@H]1NC(=O)[C@H]([C@@H]2O[C@@H](Sc3cccc(N(C)CC)c3)C[C@H]2C)N(C)C(=O)[C@H](C(C)C)N(C)C(=O)[C@H](CC(C)C)N(C)C(=O)[C@H](CC(C)C)N(C)C(=O)[C@@H](C)NC(=O)[C@H](C)NC(=O)[C@H](CC(C)C)N(C)C(=O)[C@H](C(C)C)NC(=O)[C@H](CC(C)C)N(C)C(=O)CN(C)C1=O`, for which, in the series on Hepatitis B virus, the IC50 was found to be 206 nM.

Regarding `CC[C@@H]1NC(=O)[C@H]([C@@H]2O[C@@H](Sc3cccc(OCc4ccc(F)cc4Cl)c3)C[C@H]2C)N(C)C(=O)[C@H](C(C)C)N(C)C(=O)[C@H](CC(C)C)N(C)C(=O)[C@H](CC(C)C)N(C)C(=O)[C@@H](C)NC(=O)[C@H](C)NC(=O)[C@H](CC(C)C)N(C)C(=O)[C@H](C(C)C)NC(=O)[C@H](CC(C)C)N(C)C(=O)CN(C)C1=O`, the IC50 in the series with Hepatitis B virus was 403 nM.

Consider `CC[C@@H]1NC(=O)[C@H]([C@@H]2O[C@@H](Sc3cccc(OCC4CCOCC4)c3)C[C@H]2C)N(C)C(=O)[C@H](C(C)C)N(C)C(=O)[C@H](CC(C)C)N(C)C(=O)[C@H](CC(C)C)N(C)C(=O)[C@@H](C)NC(=O)[C@H](C)NC(=O)[C@H](CC(C)C)N(C)C(=O)[C@H](C(C)C)NC(=O)[C@H](CC(C)C)N(C)C(=O)CN(C)C1=O`, for which the IC50 with Hepatitis B virus amounted to 249 nM.

Take `CC[C@@H]1NC(=O)[C@H]([C@@H]2O[C@@H](Sc3cccc(OCc4ccc(F)c(Cl)c4)c3)C[C@H]2C)N(C)C(=O)[C@H](C(C)C)N(C)C(=O)[C@H](CC(C)C)N(C)C(=O)[C@H](CC(C)C)N(C)C(=O)[C@@H](C)NC(=O)[C@H](C)NC(=O)[C@H](CC(C)C)N(C)C(=O)[C@H](C(C)C)NC(=O)[C@H](CC(C)C)N(C)C(=O)CN(C)C1=O`: in the series on Hepatitis B virus, the IC50 turned out to be 335 nM.

With `CC[C@@H]1NC(=O)[C@H]([C@@H]2OCC[C@H]2C)N(C)C(=O)[C@H](C(C)C)N(C)C(=O)[C@H](CC(C)C)N(C)C(=O)[C@H](CC(C)C)N(C)C(=O)[C@@H](C)NC(=O)[C@H](C)NC(=O)[C@H](CC(C)C)N(C)C(=O)[C@H](C(C)C)NC(=O)[C@H](CC(C)C)N(C)C(=O)CN(C)C1=O`, the IC50 in the series with Hepatitis B virus was greater than 10000 nM.

With `CC[C@@H]1NC(=O)[C@H]([C@@H]2O[C@@H](Sc3cc(Cl)cc(OCc4ccc(F)cc4)c3)C[C@H]2C)N(C)C(=O)[C@H](C(C)C)N(C)C(=O)[C@H](CC(C)C)N(C)C(=O)[C@H](CC(C)C)N(C)C(=O)[C@@H](C)NC(=O)[C@H](C)NC(=O)[C@H](CC(C)C)N(C)C(=O)[C@H](C(C)C)NC(=O)[C@H](CC(C)C)N(C)C(=O)CN(C)C1=O`, the IC50 in the series with Hepatitis B virus came to 417 nM.

Regarding `CC[C@@H]1NC(=O)[C@H]([C@@H]2O[C@@H](Sc3ccc(Cl)c(OCc4ccccc4)c3)C[C@H]2C)N(C)C(=O)[C@H](C(C)C)N(C)C(=O)[C@H](CC(C)C)N(C)C(=O)[C@H](CC(C)C)N(C)C(=O)[C@@H](C)NC(=O)[C@H](C)NC(=O)[C@H](CC(C)C)N(C)C(=O)[C@H](C(C)C)NC(=O)[C@H](CC(C)C)N(C)C(=O)CN(C)C1=O`, the IC50 in the series with Hepatitis B virus was 215 nM.

For `CC[C@@H]1NC(=O)[C@H]([C@@H]2O[C@@H](Sc3cccc(OCCc4ccccc4)c3)C[C@H]2C)N(C)C(=O)[C@H](C(C)C)N(C)C(=O)[C@H](CC(C)C)N(C)C(=O)[C@H](CC(C)C)N(C)C(=O)[C@@H](C)NC(=O)[C@H](C)NC(=O)[C@H](CC(C)C)N(C)C(=O)[C@H](C(C)C)NC(=O)[C@H](CC(C)C)N(C)C(=O)CN(C)C1=O`, in the series with Hepatitis B virus, the IC50 is 354 nM.

With `CC[C@@H]1NC(=O)[C@H]([C@@H]2O[C@@H](Sc3ccc(OC)cc3)C[C@H]2C)N(C)C(=O)[C@H](C(C)C)N(C)C(=O)[C@H](CC(C)C)N(C)C(=O)[C@H](CC(C)C)N(C)C(=O)[C@@H](C)NC(=O)[C@H](C)NC(=O)[C@H](CC(C)C)N(C)C(=O)[C@H](C(C)C)NC(=O)[C@H](CC(C)C)N(C)C(=O)CN(C)C1=O`, the IC50 in the series with Hepatitis B virus stood at 990 nM.

On to `CC[C@@H]1NC(=O)[C@H]([C@@H]2O[C@@H](Sc3cccc(OCc4ccc(=O)n(C)c4)c3)C[C@H]2C)N(C)C(=O)[C@H](C(C)C)N(C)C(=O)[C@H](CC(C)C)N(C)C(=O)[C@H](CC(C)C)N(C)C(=O)[C@@H](C)NC(=O)[C@H](C)NC(=O)[C@H](CC(C)C)N(C)C(=O)[C@H](C(C)C)NC(=O)[C@H](CC(C)C)N(C)C(=O)CN(C)C1=O`, for which the IC50 in the series on Hepatitis B virus is 480 nM.

Consider `C=C(C)C1C[C@@H](C)[C@H]([C@H]2C(=O)N[C@@H](CC)C(=O)N(C)CC(=O)N(C)[C@@H](CC(C)C)C(=O)N[C@@H](C(C)C)C(=O)N(C)[C@@H](CC(C)C)C(=O)N[C@@H](C)C(=O)N[C@H](C)C(=O)N(C)[C@@H](CC(C)C)C(=O)N(C)[C@@H](CC(C)C)C(=O)N(C)[C@@H](C(C)C)C(=O)N2C)O1` (stereo partly drawn), for which, in the series on Hepatitis B virus, the IC50 was greater than 10000 nM.

With `CC[C@@H]1NC(=O)[C@H]([C@@H]2OC(C(C)=O)C[C@H]2C)N(C)C(=O)[C@H](C(C)C)N(C)C(=O)[C@H](CC(C)C)N(C)C(=O)[C@H](CC(C)C)N(C)C(=O)[C@@H](C)NC(=O)[C@H](C)NC(=O)[C@H](CC(C)C)N(C)C(=O)[C@H](C(C)C)NC(=O)[C@H](CC(C)C)N(C)C(=O)CN(C)C1=O` (stereo partly drawn), the IC50 with Hepatitis B virus was greater than 10000 nM.

As for `CC[C@@H]1NC(=O)[C@H]([C@@H]2O[C@@H](Sc3cccc(OCc4ccccc4F)c3)C[C@H]2C)N(C)C(=O)[C@H](C(C)C)N(C)C(=O)[C@H](CC(C)C)N(C)C(=O)[C@H](CC(C)C)N(C)C(=O)[C@@H](C)NC(=O)[C@H](C)NC(=O)[C@H](CC(C)C)N(C)C(=O)[C@H](C(C)C)NC(=O)[C@H](CC(C)C)N(C)C(=O)CN(C)C1=O`, the IC50 in the series on Hepatitis B virus came out at 318 nM.

Regarding `CC[C@@H]1NC(=O)[C@H]([C@@H]2O[C@@H](Sc3cccc(OC(C)c4ccccc4)c3)C[C@H]2C)N(C)C(=O)[C@H](C(C)C)N(C)C(=O)[C@H](CC(C)C)N(C)C(=O)[C@H](CC(C)C)N(C)C(=O)[C@@H](C)NC(=O)[C@H](C)NC(=O)[C@H](CC(C)C)N(C)C(=O)[C@H](C(C)C)NC(=O)[C@H](CC(C)C)N(C)C(=O)CN(C)C1=O` (stereo partly drawn), the IC50 in the series on Hepatitis B virus stood at 172 nM.

`CC[C@@H]1NC(=O)[C@H]([C@@H]2OC(OC)C[C@H]2C)N(C)C(=O)[C@H](C(C)C)N(C)C(=O)[C@H](CC(C)C)N(C)C(=O)[C@H](CC(C)C)N(C)C(=O)[C@@H](C)NC(=O)[C@H](C)NC(=O)[C@H](CC(C)C)N(C)C(=O)[C@H](C(C)C)NC(=O)[C@H](CC(C)C)N(C)C(=O)CN(C)C1=O` (stereo partly drawn): the IC50 in the series with Hepatitis B virus was 13500 nM.

For the compound `C/C=C/C[C@@H](C)[C@@H](O)[C@H]1C(=O)N[C@@H](CC)C(=O)N(C)CC(=O)N(C)[C@@H](CC(C)C)C(=O)N[C@@H](C(C)C)C(=O)N(C)[C@@H](CC(C)C)C(=O)N[C@@H](C)C(=O)N[C@H](C)C(=O)N(C)[C@@H](CC(C)C)C(=O)N(C)[C@@H](CC(C)C)C(=O)N(C)[C@@H](C(C)C)C(=O)N1C` [CYCLOSPORINE], the IC50 in the series on Hepatitis B virus worked out at 5780 nM.

Consider `CC[C@@H]1NC(=O)[C@H]([C@@H]2O[C@@H](Sc3cccc(OC)c3)C[C@H]2C)N(C)C(=O)[C@H](C(C)C)N(C)C(=O)[C@H](CC(C)C)N(C)C(=O)[C@H](CC(C)C)N(C)C(=O)[C@@H](C)NC(=O)[C@H](C)NC(=O)[C@H](CC(C)C)N(C)C(=O)[C@H](C(C)C)NC(=O)[C@H](CC(C)C)N(C)C(=O)CN(C)C1=O`, for which the IC50 with Hepatitis B virus was 530 nM.

With `CC[C@@H]1NC(=O)[C@H]([C@@H]2O[C@H](Sc3ccccc3)C[C@H]2C)N(C)C(=O)[C@H](C(C)C)N(C)C(=O)[C@H](CC(C)C)N(C)C(=O)[C@H](CC(C)C)N(C)C(=O)[C@@H](C)NC(=O)[C@H](C)NC(=O)[C@H](CC(C)C)N(C)C(=O)[C@H](C(C)C)NC(=O)[C@H](CC(C)C)N(C)C(=O)CN(C)C1=O`, the IC50 in the series on Hepatitis B virus worked out at 5330 nM.

Regarding `CC[C@@H]1NC(=O)[C@H]([C@@H]2O[C@@H](Sc3c(OC)cccc3OC)C[C@H]2C)N(C)C(=O)[C@H](C(C)C)N(C)C(=O)[C@H](CC(C)C)N(C)C(=O)[C@H](CC(C)C)N(C)C(=O)[C@@H](C)NC(=O)[C@H](C)NC(=O)[C@H](CC(C)C)N(C)C(=O)[C@H](C(C)C)NC(=O)[C@H](CC(C)C)N(C)C(=O)CN(C)C1=O`, the IC50 with Hepatitis B virus was 2170 nM.
